# CHOP inhibitor = inhibitors of CHOP promoter induction, primary screen, cell-based, unfolded protein response, luciferase reporter; CHO-K1 CHOP-promoter luciferase, tunicamycin-induced, 15-18 h; inhibition, % at 10 µM; actives 3.8% (n = 220,000); AID 2732, 2010;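 active = compounds that reduced the stress-induced luciferase reporter signal by more than about 70% of percent inhibition, limit read from the data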;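 also: 0% = tunicamycin plus vehicle and 100% = wells without tunicamycin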
# Lipid droplet = inhibitors of hepatocyte lipid droplet formation, primary screen, imaging, high-throughput imaging, BODIPY stain; actives 0.4% (n = 240,000); AID 1656, 2009; AML12 mouse hepatocytes, oleate lipid droplets; inhibition, % at 6.5 µM;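 active = lipid droplet intensity inhibited by at least 50%, with more than 500 cells counted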
#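 Test system: AML12 mouse liver cells; schedule: overnight exposure; technique: high-content imaging of BODIPY-stained droplets and DAPI nuclei; read-out: % inhibition of corrected integrated BODIPY droplet signal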
# XBP1 UPR activ = activators of adaptive XBP1 UPR arm, primary screen, cell-based, CHO-XBP1 luciferase reporter, luminescence, uHTS | IRE1-XBP1 UPR activation; percent of tunicamycin response, DMSO as zero | activation, % at 20 µM | actives 0.33% (n = 330,000);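 active = versus positive control, 20 µM dose yields 30% or more activation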;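 also: 100% = tunicamycin at 10 µg/mL and 0% = DMSO only wells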
#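 Assay system: IRE1-XBP1 luciferase reporter CHO line. Input: 1000 cells/well. Buffer or medium: F12 with 10% serum. Doses: 20 µM, 1% DMSO. Times: overnight seeding at 37 °C, 6 h compound treatment at 37 °C. Technique: Steady-Glo luciferase glow luminescence, 10 min after reagent addition.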
# TMEM16A inh = TMEM16A chloride channel inhibitors, primary screen, cell-based, HTS. Anoctamin-1 (Mus musculus), Q8BHY3. HEK293 TMEM16A/YFP iodide influx fluorescence, ionomycin. normalized B-score (activity score, 25-100; higher = stronger inhibition) at 10 µM. actives 1.2% (n = 310,000). AID 588511, 2011;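 active = ratio plate-corrected score three or more library SD toward inhibition, starting fluorescence score within five deviations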;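 also: score derived from kinetic fluorescence span divided by baseline fluorescence per well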
# UPR CHOP act = activators of apoptotic CHOP UPR arm, primary screen, cell-based, CHO-CHOP luciferase reporter, luminescence, uHTS; activation, % at 10 µM; AID 449763, 2010; UPR activation; percent of tunicamycin response over DMSO baseline; actives 0.34% (n = 330,000);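 active = at 10 µM dose, activation of 40% or more, normalized to positive control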;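 also: 100% = tunicamycin at 10 µg/mL and 0% = DMSO alone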
#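 measured by = luciferase luminescence | assay system = CHO-CHOP cells, stable luciferase reporter of PERK-eIF2a-CHOP signalling | amount = 500 reporter cells seeded per well | timing = 6 h compound exposure at 37 °C after overnight seeding | controls = positive tunicamycin 10 µg/mL, negative DMSO alone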
# ANO1 activ = TMEM16A chloride channel activators or potentiators, primary screen, cell-based, HTS | Anoctamin-1 (Mus musculus), Q8BHY3 | HEK293 TMEM16A/YFP-H148Q/I152L, iodide quench fluorescence; active compounds read low | B-score at 10 µM | actives 0.3% (n = 340,000);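 active = fluorescence-ratio B-score plate-corrected deviation score at least 3 library SD below zero, with starting fluorescence score within 5 deviations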;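 also: channel opened by trigger with iodide after compound preincubation; score built on the fluorescence ratio of max minus min over baseline; more negative score means more quench and so TMEM16A activation or potentiation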
# * = called active by the depositor; i = inactive; nt = not tested or not shown. Hits are enriched below; roughly 4.2% of the tested compounds scored in any of these assays.
SMILES,CHOP inhibitor,Lipid droplet,XBP1 UPR activ,TMEM16A inh,UPR CHOP act,ANO1 activ
CCN(CC)c1ccc(NC(=O)c2ccc3c(c2)c(C)c(C)n3C)cc1,-14,71*,5,i,2,i
Cc1ccc(NC(=O)NC2CCCN2S(=O)(=O)c2ccc(Cl)cc2)cc1 (centres undefined),20,-11,1,i,1,i
Cc1cccc(NCc2ccc(Br)cc2)n1,nt,-11,1,i,3,i
CCC1(C)Cc2ccccc2-c2nc(-c3ccccc3)oc(=O)c21 (centres undefined),80*,-1,0,i,1,i
CC(C)CN(CC(C)C)c1nn[nH]n1,nt,nt,nt,nt,nt,i
Clc1ccc(OCc2nc(-c3ccccn3)no2)c(Br)c1,72*,3,-5,i,-3,i
Cc1cc(NC(=O)COC(=O)c2oc3c(Cl)cccc3c2C)no1,74*,4,-1,i,2,i
O=C(O)c1ccc(-c2nc(-c3ccccc3)c(-c3ccccc3)[nH]2)cc1,27,3,-2,i,1,i
Cc1ccc(N2C(N)=C(C#N)C(c3ccsc3)C3=C2CC(C)(C)CC3=O)cc1 (centres undefined),13,nt,3,i,0,i
COc1cc(NC(=O)c2cccs2)c(C(=O)OCC(=O)c2cc(C)n(-c3ccccc3)c2C)cc1OC,85*,-10,-9,i,-10,i
O=C(Nc1nccs1)c1cn(-c2ccccc2)nc1-c1ccccc1,71*,0,-3,i,4,i
Cc1nc(NC(=O)/C=C/c2ccc(Cl)cc2Cl)sc1C(=O)N(C)C,85*,2,0,i,0,i
C=CCC(C)(NCc1ccccc1)c1ccc(C)cc1 (centres undefined),75*,-30,2,i,0,i
CC(C)CCNc1ncnc2c1nnn2Cc1ccccc1Cl,79*,nt,-1,i,1,i
CCOC(=O)c1ccccc1NC(=O)c1ccc(F)cc1,59,-8,-3,i,0,i
C/C(=N/NC(=O)c1ccccn1)c1ccncc1,nt,-4,0,i,3,i
C=CC[n+]1c(-c2ccc(OC)cc2)csc1NNC(=O)Nc1ccccc1,52,-23,-3,100*,2,i
CCOC(=O)c1c(NC(=O)c2nn(CC)cc2Br)sc2c1CCCCC2,6,31,7,i,0,i
O=C(CN1CCN(CN2C(=O)NC3(CCCCCC3)C2=O)CC1)Nc1ccc(F)cc1,nt,nt,-2,nt,0,i
N#CC(C#N)=C(Nc1ccc(F)cc1)SCc1cccc(Br)c1,71*,10,nt,100*,nt,i
Cc1ccc(NC(=O)Cn2c(=O)cnc3ccccc32)cc1S(=O)(=O)N1CCOCC1,nt,nt,-3,nt,2,i
Cc1ccc(C)c(Cn2c(C(=O)OC(C)C)cc3c2ccn3C)c1,73*,nt,1,i,1,i
CCOC(=O)c1sc(NC(=O)CSc2ccccn2)c(C#N)c1C,79*,0,6,i,2,i
Cc1ccc(S(=O)(=O)CCC(=O)OCC(=O)NC(C)c2ccc(F)cc2)cc1 (centres undefined),nt,nt,2,nt,0,i
Cc1onc(-c2ccccc2)c1C(=O)NNC(=S)NC(=O)c1ccc(Cl)cc1Cl,86*,9,-1,100*,-1,i
SMILES,CHOP inhibitor,Lipid droplet,XBP1 UPR activ,TMEM16A inh,UPR CHOP act,ANO1 activ
O=C(NC(=S)Nc1nc(-c2cccc([N+](=O)[O-])c2)cs1)c1ccccc1Cl,96*,27,0,i,6,i
COc1ccc([C@H]2CC(=O)C=C(c3ccc(-c4ccccc4)c(F)c3)C2)cc1OC,nt,nt,-3,nt,1,-6.2*
COc1cccc(CN2CC(C(=O)NCCc3ccccc3C(F)(F)F)CCC2=O)c1 (centres undefined),nt,7,-1,i,0,i
Cc1cc(SC#N)cc(C)c1NC(=O)CCl,23,6,23,i,4,i
Cc1ccc(C)c(Nc2cc(C)nc(-c3ccccc3O)n2)c1,nt,nt,-4,i,0,i
O=c1c2ccccc2nc(/C=C/c2ccc(O)cc2)n1CCc1ccccc1,74*,-14,2,i,0,i
CCC(=O)c1ccc(N2CCN(C(=O)c3cccc(F)c3)CC2)c(F)c1,17,4,-5,i,-1,i
COc1cc(-c2nnc(SCC(=O)c3cc(C)n(CC4CCCO4)c3C)o2)cc(OC)c1OC (centres undefined),25,-28,-4,i,-3,i
Cc1ccc(C(Sc2ccccc2)C(Cn2cncn2)C(=O)c2ccccc2)cc1 (centres undefined),93*,-9,-3,i,-1,i
Cc1ccc(-n2c(C3CC3c3ccc(Cl)cc3)n[nH]c2=S)cc1 (centres undefined),40,-35,-2,i,-1,i
C/C(=N\NC(=O)c1ccc(OC2CCCC2)cc1)c1ccc(O)cc1,nt,22,-3,i,2,i
COc1cccc(-c2nnn(CC(=O)Nc3ccc(C)cc3C)n2)c1OC,57,nt,-3,25*,-2,i
CN(C)N=Nc1ccc(S(N)(=O)=O)cc1,-15,15,-2,i,-1,i
C=CCn1c(-c2csc3c2CCC(C)C3)n[nH]c1=S (centres undefined),80*,17,5,i,1,i
O=C(CN1CCCCC1)Nc1cc(Cl)ccc1Oc1ccccc1,52,-31,1,100*,-1,i
CCCCC1=CC2=C(c3ccco3)C(=O)C(C)(OC(=O)c3ccc(OC)cc3)C(=O)C2=CN1c1ccc(OC)cc1 (centres undefined),-49,-3,1,i,-2,i
CC1(C)CC(=O)c2cnc3c(C#N)cnn3c2C1,12,-23,2,i,1,i

# High-throughput results as filed in PubChem.
